Measured values reported in ChEMBL document CHEMBL4689842, “EUbOPEN Chemogenomics Library wave 1” (2021).

Tested on: U2OS
Assay: Multiplex assay against U2OS
Type: toxicity, cell-based
Details: human
In short: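 Cells were classed with CellPathfinder machine-learning gating, first as Hoechst high-intensity objects or normal cells, then (normal cells) as healthy, pyknosed or fragmented nuclei, and finally (pyknosed cells) as mitotic or apoptotic. Staining of live cells at seeding used Hoechst33342, BioTracker Green Microtubule Cytoskeleton Dye, MitoTracker Red and Annexin V Alexa Fluor 680, with imaging on a CQ1 microscope at 37°C and 5% CO2 after compound addition. Tubulin, mitochondrial-mass and membrane-permeability phenotypes are per cents of healthy-nucleus cells.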

[1] = 12 h, 1 µM, compound concentration 1 uM, replicate 1
[2] = 12 h, 1 µM, compound concentration 1 uM, replicate 2
[3] = 12 h, 10 µM, compound concentration 10 uM, replicate 1
[4] = 12 h, 10 µM, compound concentration 10 uM, replicate 2
[5] = 24 h, 1 µM, compound concentration 1 uM, replicate 1
[6] = 24 h, 1 µM, compound concentration 1 uM, replicate 2
[7] = 24 h, 10 µM, compound concentration 10 uM, replicate 1
[8] = 24 h, 10 µM, compound concentration 10 uM, replicate 2
[9] = 48 h, 1 µM, compound concentration 1 uM, replicate 1
[10] = 48 h, 1 µM, compound concentration 1 uM, replicate 2
[11] = 48 h, 10 µM, compound concentration 10 uM, replicate 1
[12] = 48 h, 10 µM, compound concentration 10 uM, replicate 2

CC(C)[C@H](CO)Nc1nc(Nc2cccc(Cl)c2)c2ncn(C(C)C)c2n1 [PURVALANOLA]
Population Apoptotic (%) [1]: 58% | Population Fragmented Nuclei (%) [1]: 13% | Population Healthy Nuclei (%) [1]: 76% | Population Hoechst High Intensity Objects (%) [1]: 12% | Population Membrane Permeable-Phenotype (%) [1]: 1% | Population Mitochondria Different-Phenotype (%) [1]: 15% | Population Mitotic Cells (%) [1]: 41% | Population Normal (%) [1]: 87% | Population Pyknosed Nuclei (%) [1]: 10% | Population Tubulin-Different-Phenotype (%) [1]: 12% | Total Cell Count [1]: 212 | Population Apoptotic (%) [2]: 50% | Population Fragmented Nuclei (%) [2]: 8% | Population Healthy Nuclei (%) [2]: 88% | Population Hoechst High Intensity Objects (%) [2]: 10% | Population Membrane Permeable-Phenotype (%) [2]: 7% | Population Mitochondria Different-Phenotype (%) [2]: 21% | Population Mitotic Cells (%) [2]: 50% | Population Normal (%) [2]: 89% | Population Pyknosed Nuclei (%) [2]: 3% | Population Tubulin-Different-Phenotype (%) [2]: 15% | Total Cell Count [2]: 111 | Population Apoptotic (%) [3]: 68% | Population Fragmented Nuclei (%) [3]: 23% | Population Healthy Nuclei (%) [3]: 55% | Population Hoechst High Intensity Objects (%) [3]: 13% | Population Membrane Permeable-Phenotype (%) [3]: 39% | Population Mitochondria Different-Phenotype (%) [3]: 96% | Population Mitotic Cells (%) [3]: 32% | Population Normal (%) [3]: 86% | Population Pyknosed Nuclei (%) [3]: 21% | Population Tubulin-Different-Phenotype (%) [3]: 100% | Total Cell Count [3]: 129 | Population Apoptotic (%) [4]: 83% | Population Fragmented Nuclei (%) [4]: 13% | Population Healthy Nuclei (%) [4]: 79% | Population Hoechst High Intensity Objects (%) [4]: 7% | Population Membrane Permeable-Phenotype (%) [4]: 23% | Population Mitochondria Different-Phenotype (%) [4]: 95% | Population Mitotic Cells (%) [4]: 16% | Population Normal (%) [4]: 92% | Population Pyknosed Nuclei (%) [4]: 6% | Population Tubulin-Different-Phenotype (%) [4]: 98% | Total Cell Count [4]: 66 | Population Apoptotic (%) [5]: 36% | Population Fragmented Nuclei (%) [5]: 10% | Population Healthy Nuclei (%) [5]: 80% | Population Hoechst High Intensity Objects (%) [5]: 5% | Population Membrane Permeable-Phenotype (%) [5]: 3% | Population Mitochondria Different-Phenotype (%) [5]: 7% | Population Mitotic Cells (%) [5]: 63% | Population Normal (%) [5]: 94% | Population Tubulin-Different-Phenotype (%) [5]: 6% | Total Cell Count [5]: 221 | Population Apoptotic (%) [6]: 60% | Population Fragmented Nuclei (%) [6]: 8% | Population Healthy Nuclei (%) [6]: 83% | Population Hoechst High Intensity Objects (%) [6]: 6% | Population Membrane Permeable-Phenotype (%) [6]: 5% | Population Mitochondria Different-Phenotype (%) [6]: 23% | Population Mitotic Cells (%) [6]: 40% | Population Normal (%) [6]: 93% | Population Pyknosed Nuclei (%) [6]: 8% | Population Tubulin-Different-Phenotype (%) [6]: 9% | Total Cell Count [6]: 157 | Population Apoptotic (%) [7]: 67% | Population Fragmented Nuclei (%) [7]: 27% | Population Healthy Nuclei (%) [7]: 48% | Population Hoechst High Intensity Objects (%) [7]: 16% | Population Membrane Permeable-Phenotype (%) [7]: 55% | Population Mitochondria Different-Phenotype (%) [7]: 100% | Population Mitotic Cells (%) [7]: 32% | Population Normal (%) [7]: 83% | Population Pyknosed Nuclei (%) [7]: 24% | Population Tubulin-Different-Phenotype (%) [7]: 100% | Total Cell Count [7]: 133 | Population Apoptotic (%) [8]: 80% | Population Fragmented Nuclei (%) [8]: 16% | Population Healthy Nuclei (%) [8]: 65% | Population Hoechst High Intensity Objects (%) [8]: 8% | Population Membrane Permeable-Phenotype (%) [8]: 50% | Population Mitotic Cells (%) [8]: 20% | Population Normal (%) [8]: 91% | Population Pyknosed Nuclei (%) [8]: 17% | Total Cell Count [8]: 66 | Population Fragmented Nuclei (%) [9]: 12% | Population Healthy Nuclei (%) [9]: 82% | Population Hoechst High Intensity Objects (%) [9]: 4% | Population Membrane Permeable-Phenotype (%) [9]: 4% | Population Mitochondria Different-Phenotype (%) [9]: 14% | Population Normal (%) [9]: 95% | Population Pyknosed Nuclei (%) [9]: 5% | Population Tubulin-Different-Phenotype (%) [9]: 7% | Total Cell Count [9]: 219 | Population Apoptotic (%) [10]: 60% | Population Fragmented Nuclei (%) [10]: 4% | Population Healthy Nuclei (%) [10]: 84% | Population Hoechst High Intensity Objects (%) [10]: 5% | Population Membrane Permeable-Phenotype (%) [10]: 6% | Population Mitochondria Different-Phenotype (%) [10]: 25% | Population Mitotic Cells (%) [10]: 40% | Population Normal (%) [10]: 94% | Population Pyknosed Nuclei (%) [10]: 11% | Population Tubulin-Different-Phenotype (%) [10]: 10% | Total Cell Count [10]: 168 | Population Apoptotic (%) [11]: 77% | Population Fragmented Nuclei (%) [11]: 33% | Population Healthy Nuclei (%) [11]: 17% | Population Hoechst High Intensity Objects (%) [11]: 23% | Population Membrane Permeable-Phenotype (%) [11]: 64% | Population Mitochondria Different-Phenotype (%) [11]: 94% | Population Mitotic Cells (%) [11]: 22% | Population Normal (%) [11]: 76% | Population Pyknosed Nuclei (%) [11]: 49% | Population Tubulin-Different-Phenotype (%) [11]: 100% | Total Cell Count [11]: 189 | Population Apoptotic (%) [12]: 100% | Population Fragmented Nuclei (%) [12]: 16% | Population Healthy Nuclei (%) [12]: 62% | Population Hoechst High Intensity Objects (%) [12]: 18% | Population Membrane Permeable-Phenotype (%) [12]: 58% | Population Mitochondria Different-Phenotype (%) [12]: 87% | Population Mitotic Cells (%) [12]: 0% | Population Normal (%) [12]: 81% | Population Pyknosed Nuclei (%) [12]: 20% | Population Tubulin-Different-Phenotype (%) [12]: 93% | Total Cell Count [12]: 94

CCOc1ccn(-c2ccc(F)cc2)c(=O)c1C(=O)Nc1ccc(Oc2ccnc(N)c2Cl)c(F)c1 [BMS-777607]
Population Apoptotic (%) [1]: 41% | Population Healthy Nuclei (%) [1]: 88% | Population Hoechst High Intensity Objects (%) [1]: 4% | Population Membrane Permeable-Phenotype (%) [1]: 35% | Population Mitochondria Different-Phenotype (%) [1]: 11% | Population Mitotic Cells (%) [1]: 58% | Population Normal (%) [1]: 95% | Population Pyknosed Nuclei (%) [1]: 6% | Total Cell Count [1]: 190 | Population Apoptotic (%) [2]: 28% | Population Fragmented Nuclei (%) [2]: 4% | Population Healthy Nuclei (%) [2]: 86% | Population Hoechst High Intensity Objects (%) [2]: 13% | Population Membrane Permeable-Phenotype (%) [2]: 40% | Population Mitochondria Different-Phenotype (%) [2]: 31% | Population Mitotic Cells (%) [2]: 71% | Population Normal (%) [2]: 86% | Population Pyknosed Nuclei (%) [2]: 8% | Population Tubulin-Different-Phenotype (%) [2]: 18% | Total Cell Count [2]: 94 | Population Apoptotic (%) [3]: 66% | Population Fragmented Nuclei (%) [3]: 2% | Population Healthy Nuclei (%) [3]: 91% | Population Hoechst High Intensity Objects (%) [3]: 1% | Population Membrane Permeable-Phenotype (%) [3]: 5% | Population Mitochondria Different-Phenotype (%) [3]: 33% | Population Mitotic Cells (%) [3]: 33% | Population Normal (%) [3]: 98% | Population Pyknosed Nuclei (%) [3]: 6% | Population Tubulin-Different-Phenotype (%) [3]: 29% | Total Cell Count [3]: 193 | Population Apoptotic (%) [4]: 0% | Population Fragmented Nuclei (%) [4]: 6% | Population Healthy Nuclei (%) [4]: 89% | Population Hoechst High Intensity Objects (%) [4]: 16% | Population Mitochondria Different-Phenotype (%) [4]: 30% | Population Mitotic Cells (%) [4]: 100% | Population Normal (%) [4]: 83% | Population Pyknosed Nuclei (%) [4]: 4% | Population Tubulin-Different-Phenotype (%) [4]: 37% | Total Cell Count [4]: 118 | Population Apoptotic (%) [5]: 57% | Population Fragmented Nuclei (%) [5]: 7% | Population Healthy Nuclei (%) [5]: 85% | Population Hoechst High Intensity Objects (%) [5]: 3% | Population Membrane Permeable-Phenotype (%) [5]: 37% | Population Mitochondria Different-Phenotype (%) [5]: 23% | Population Mitotic Cells (%) [5]: 42% | Population Normal (%) [5]: 96% | Population Pyknosed Nuclei (%) [5]: 7% | Population Tubulin-Different-Phenotype (%) [5]: 16% | Total Cell Count [5]: 196 | Population Apoptotic (%) [6]: 36% | Population Fragmented Nuclei (%) [6]: 6% | Population Healthy Nuclei (%) [6]: 81% | Population Hoechst High Intensity Objects (%) [6]: 10% | Population Membrane Permeable-Phenotype (%) [6]: 28% | Population Mitochondria Different-Phenotype (%) [6]: 35% | Population Mitotic Cells (%) [6]: 63% | Population Normal (%) [6]: 89% | Population Pyknosed Nuclei (%) [6]: 12% | Population Tubulin-Different-Phenotype (%) [6]: 20% | Total Cell Count [6]: 101 | Population Apoptotic (%) [7]: 26% | Population Fragmented Nuclei (%) [7]: 3% | Population Healthy Nuclei (%) [7]: 91% | Population Hoechst High Intensity Objects (%) [7]: 1% | Population Membrane Permeable-Phenotype (%) [7]: 5% | Population Mitochondria Different-Phenotype (%) [7]: 27% | Population Mitotic Cells (%) [7]: 73% | Population Normal (%) [7]: 98% | Population Pyknosed Nuclei (%) [7]: 5% | Population Tubulin-Different-Phenotype (%) [7]: 30% | Total Cell Count [7]: 263 | Population Apoptotic (%) [8]: 12% | Population Fragmented Nuclei (%) [8]: 2% | Population Healthy Nuclei (%) [8]: 90% | Population Hoechst High Intensity Objects (%) [8]: 8% | Population Membrane Permeable-Phenotype (%) [8]: 8% | Population Mitochondria Different-Phenotype (%) [8]: 34% | Population Mitotic Cells (%) [8]: 87% | Population Normal (%) [8]: 91% | Population Pyknosed Nuclei (%) [8]: 6% | Population Tubulin-Different-Phenotype (%) [8]: 36% | Total Cell Count [8]: 133
